Reference: publication PMC10092221 (Journal of Clinical Pharmacology, 2022)
Where “and” joins values, the source holds several entries; their conditions need not be identical. Equal entries are not always repeated. Where two headings read alike, the source gives them in different places.

Key:
OATP1B3 = details: cited from earlier work
[1] = Capmatinib/CMN288 pharmacokinetics, inhibition cohort; format: in vivo, human (healthy subjects); details: for AUCinf geometric mean ratio (90%CI) / AUClast geometric mean ratio (90%CI) / Cmax geometric mean ratio (90%CI): itraconazole + capmatinib 200 mg / capmatinib alone
How it was run: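 Inhibition cohort of healthy subjects (n = 27): a single fasted oral 200 mg dose on day 1, then a 4-day washout. Itraconazole 200 mg was given daily on days 5–14, and 200 mg test compound was dosed 1 h after the sixth itraconazole dose (day 10). Plasma was sampled serially to 96 h after each dose and assayed by validated LC-MS/MS (LLOQ ≈1.0 ng/mL). Test/reference ratios are antilogged point estimates with 2-sided 90%CIs.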

MATE2K = details: read-out: Ki, MATE2K inhibition; in vitro; ref Novartis data on file; cited from earlier work
Safety assessment = format: in vivo, human (healthy subjects)
OATP1B1 = details: cited from earlier work
[2] = healthy subjects, used for sample size; cited from earlier work
[3] = format: in vivo, human (healthy subjects); details: for Maximum increase of serum creatinine concentration from baseline: at 24 hours
How it was run: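 Blood was drawn from healthy subjects at 0, 2, 4, 8, 24, 48 and 72 h after the day-1 single fasted oral dose: 200 mg in the inhibition cohort, 400 mg in the induction cohort. Creatinine and cystatin C were measured in each sample. Change from baseline was summarized descriptively by time point.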

[4] = Capmatinib/CMN288 pharmacokinetics, induction cohort; format: in vivo, human (healthy subjects); details: for AUC(0-inf): AUCinf; for AUC(0-t): AUClast; for AUCinf geometric mean ratio (90%CI) / AUClast geometric mean ratio (90%CI) / Cmax geometric mean ratio (90%CI): rifampicin + capmatinib 400 mg / capmatinib alone
How it was run: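 Healthy subjects (induction cohort, n = 26) received a single fasted oral 400 mg dose on day 1, then a 4-day washout. Rifampicin 600 mg was given daily on days 5–13, with 400 mg test compound coadministered with the sixth dose on day 10. Serial plasma was drawn to 72 h after each dose and frozen <–70°C. Parent and metabolite were measured by validated LC-MS/MS (LLOQ ≈1.0 ng/mL). Ratios are antilogged 90%CIs.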

MATE1 = details: read-out: Ki, MATE1 inhibition; in vitro; ref Novartis data on file; cited from earlier work
[5] = therapeutic dose 400 mg twice daily, cited from earlier work
[6] = capmatinib + itraconazole compared to capmatinib alone
[7] = inhibition cohort, healthy subjects, single oral capmatinib 200 mg + itraconazole 200 mg/day, plasma
[8] = inhibition cohort, healthy subjects, single oral capmatinib 200 mg alone, plasma
[9] = induction cohort N=26 (capmatinib 400 mg, rifampicin 600 mg/day)
[10] = inhibition cohort N=27 (capmatinib 200 mg, itraconazole 200 mg/day)
[11] = single dose 200 mg capmatinib, inhibition cohort
[12] = single dose 400 mg capmatinib, induction cohort
[13] = capmatinib + rifampicin compared to capmatinib alone
[14] = human, plasma, po, adjusted geometric mean, induction cohort, healthy subjects, single oral capmatinib 400 mg + rifampicin 600 mg/day, plasma
[15] = human, plasma, po, geometric mean (geometric CV%), induction cohort, healthy subjects, single oral capmatinib 400 mg + rifampicin 600 mg/day, plasma
[16] = human, plasma, po, mean (CV%), induction cohort, healthy subjects, single oral capmatinib 400 mg + rifampicin 600 mg/day, plasma
[17] = induction cohort, healthy subjects, single oral capmatinib 400 mg + rifampicin 600 mg/day, plasma
[18] = induction cohort, healthy subjects, single oral capmatinib 400 mg alone, plasma

CNC(=O)c1ccc(-c2cnc3ncc(Cc4ccc5ncccc5c4)n3n2)cc1F [Capmatinib]
Substrate of OATP1B3 (OATP1B3): not a substrate
Increase of geometric mean AUCinf with itraconazole [1, 6]: 42%
Increase of geometric mean AUClast with itraconazole [1, 6]: 41%
AUC(0-t) ([1]; human, plasma, po, 200 mg): 5430 ng·h/mL
AUC(0-inf) ([1]; human, plasma, po, AUCinf, geometric mean (geometric CV%), inhibition cohort, healthy subjects, single oral capmatinib 200 mg + itraconazole 200 mg/day, plasma): 7450 ng·h/mL
Cmax ([1]; human, plasma, po, adjusted geometric mean, inhibition cohort, healthy subjects, single oral capmatinib 200 mg + itraconazole 200 mg/day, plasma): 1300 ng/mL
Cmax ([1]; human, plasma, po, geometric mean (geometric CV%), inhibition cohort, healthy subjects, single oral capmatinib 200 mg + itraconazole 200 mg/day, plasma): 1290 ng/mL
Cmax ([1]; human, plasma, po, mean (CV%), inhibition cohort, healthy subjects, single oral capmatinib 200 mg + itraconazole 200 mg/day, plasma): 1410 ng/mL
AUCinf, adjusted geometric mean [1, 7]: 7360 ng·h/mL
AUCinf, mean (CV%) [1, 7]: 7680 (24.3) ng · h/mL
AUClast, adjusted geometric mean [1, 7]: 7340 ng·h/mL
AUClast, mean (CV%) [1, 7]: 7660 (24.5) ng · h/mL
CL/F, geometric mean (geometric CV%) [1, 7]: 26.8 (26.4) L/h
CL/F, mean (CV%) [1, 7]: 27.8 (28.1) L/h
t1/2, geometric mean (geometric CV%) [1, 7]: 6.05 (31.3) h
t1/2, mean (CV%) [1, 7]: 6.34 (32.8) h
tmax, median (range) [1, 7]: 2.00 (0.495–4.01) h
AUCinf, geometric mean (geometric CV%) [1, 8]: 5280 (30.6) ng · h/mL
AUClast, adjusted geometric mean [1, 8]: 5220 ng·h/mL
AUClast, geometric mean (geometric CV%) [1, 8]: 5220 (30.6) ng · h/mL
CL/F, geometric mean (geometric CV%) [1, 8]: 37.9 (30.6) L/h
CL/F, mean (CV%) [1, 8]: 39.6 (33.4) L/h
Cmax, adjusted geometric mean [1, 8]: 1260 ng/mL
Cmax, geometric mean (geometric CV%) [1, 8]: 1260 (46.9) ng/mL
Cmax, mean (CV%) [1, 8]: 1380 (40.4) ng/mL
Tmax, median [1, 8]: 1.00 h
tmax, median (range) [1, 8]: 1.00 (0.505–4.00) h
AUCinf geometric mean ratio (90%CI) [1]: 1.42 (1.33–1.52)
AUClast geometric mean ratio (90%CI) [1]: 1.41 (1.29–1.53)
Cmax geometric mean ratio (90%CI) [1]: 1.03 (0.866–1.22)
AUCinf geometric mean ratio (90%CI) ([1]; listed as capmatinib): 1.42
AUClast geometric mean ratio (90%CI) ([1]; listed as capmatinib): 1.41
Cmax geometric mean ratio (90%CI) ([1]; listed as capmatinib): 1.03
Tmax median difference (minimum to maximum differences) ([1]; itraconazole + capmatinib 200 mg vs capmatinib alone): 0.489 (–3.02 to 3.00) h
Ki (MATE2K): 290 nM
Deaths (Safety assessment; either treatment cohort): No deaths were reported
Serious AEs (Safety assessment; either treatment cohort): No serious AEs were reported
AEs suspected to be related to the study treatment (any grade) (Safety assessment; [9]): 10 subjects
Discontinued study treatment due to AEs (Safety assessment; [9]): 1 subjects
AEs suspected to be related to the study treatment (any grade) (Safety assessment; [10]): 13 subjects
Amylase increased, grade 3 (Safety assessment; [10]): 1 subjects
Substrate of OATP1B1 (OATP1B1): not a substrate
Intrasubject coefficient of variation (CV%) for AUC [2]: 22.8%
Intrasubject coefficient of variation (CV%) for Cmax [2]: 29.9%
Change in serum creatinine ([3]; after a single dose of capmatinib, 3-day monitoring): transient increase
Time at which serum creatinine returned to baseline [3, 11]: 48 h
Maximum increase of serum creatinine concentration from baseline [3, 11]: 21%
Time at which serum creatinine returned to baseline [3, 12]: 72 h
Maximum increase of serum creatinine concentration from baseline [3, 12]: 27.3%
Change in serum cystatin C concentration ([3]; single dose capmatinib 200 or 400 mg, both cohorts, 3-day monitoring): no change
Decrease of geometric mean AUCinf with rifampicin [4, 13]: 66.5% and 67%
Decrease of geometric mean AUClast with rifampicin [4, 13]: 67.8%
Decrease of geometric mean Cmax with rifampicin [4, 13]: 55.9% and 55%
Tmax ([4]; human, plasma, po, 400 mg): 0.994 h
AUC(0-inf) [4, 14]: 3850 ng·h/mL
AUC(0-inf) [4, 15]: 3890 ng·h/mL
AUC(0-inf) [4, 16]: 4050 ng·h/mL
AUC(0-t) [4, 14]: 3720 ng·h/mL
AUC(0-t) [4, 15]: 3720 ng·h/mL
AUC(0-t) [4, 16]: 3860 ng·h/mL
Cmax [4, 14]: 1350 ng/mL
Cmax [4, 15]: 1350 ng/mL
half-life ([4]; human, plasma, po, t1/2, mean (CV%), induction cohort, healthy subjects, single oral capmatinib 400 mg + rifampicin 600 mg/day, plasma): 11.1 h
CL/F, geometric mean (geometric CV%) [4, 17]: 103 (29.4) L/h
CL/F, mean (CV%) [4, 17]: 107 (26.1) L/h
Cmax, mean (CV%) [4, 17]: 1460 (43.4) ng/mL
t1/2, geometric mean (geometric CV%) [4, 17]: 10.3 (40.8) h
tmax, median (range) [4, 17]: 0.994 (0.478–2.00) h
CL/F, geometric mean (geometric CV%) [4, 18]: 35.4 (24.3) L/h
CL/F, mean (CV%) [4, 18]: 36.4 (23.7) L/h
tmax, median (range) [4, 18]: 0.994 (0.461–3.00) h
AUCinf geometric mean ratio (90%CI) [4]: 0.335 (0.300–0.374)
AUClast geometric mean ratio (90%CI) [4]: 0.322 (0.294–0.353)
Cmax geometric mean ratio (90%CI) [4]: 0.441 (0.387–0.502)
AUCinf geometric mean ratio (90%CI) ([4]; listed as capmatinib): 0.335
AUClast geometric mean ratio (90%CI) ([4]; listed as capmatinib): 0.322
Cmax geometric mean ratio (90%CI) ([4]; listed as capmatinib): 0.441
Ki (MATE1): 280 nM
Cmax ([5]; read-out: Steady-state Cmax, total): 11.6 µM
Steady-state Cmax, unbound ([5]; unbound): 0.464 µM
